Results from ChEMBL document CHEMBL1148341, “Selective inhibition of Trypanosoma brucei 6-phosphogluconate dehydrogenase by high-energy intermediate and transition-state analogues” (J Med Chem, 2004).

How the values were obtained:
Leishmania donovani = test: In vitro antiparasitic activity was determined against Leishmania donovani; format: functional, organism-based
In short: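 Mouse peritoneal macrophages in RPMI 1640 with 10% heat-inactivated FBS, infected after 24 h with L. donovani amastigotes (3:1 amastigotes to macrophages); free amastigotes removed at 4 h. Next day, drug dilutions added; 96 h at 37 °C, 5% CO2. Slides methanol-fixed and Giemsa-stained; infected vs noninfected macrophages counted microscopically as % of control; IC50 by linear regression.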

Trypanosoma brucei = test: In vitro antiparasitic activity was determined against Trypanosoma brucei; format: functional, organism-based
Trypanosoma cruzi = test: In vitro antiparasitic activity was determined against Trypanosoma cruzi; format: functional, organism-based
In short: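 L-6 rat myoblasts (2000 cells/well, RPMI 1640, 10% FBS, 2 mM L-glutamine) infected after 24 h with 5000 T. cruzi Tulahuen C2C4 LacZ trypomastigotes plus serial drug dilutions; 4 days at 37 °C, 5% CO2. MIC read microscopically; for IC50, CPRG/Nonidet added, colour read at 540 nm after 2–4 h, IC50 from sigmoidal curve.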

Plasmodium falciparum = test: In vitro antiparasitic activity against Plasmodium falciparum; format: functional, organism-based
L6 [1] = test: In vitro cytotoxic activity was determined against L6 cells; format: functional, cell-based, Rattus norvegicus
L6 [2] = test: In vitro cytotoxic activity against L6 cells; format: functional, cell-based; details: Rattus norvegicus
[3] = biological target: 6-phosphogluconate dehydrogenase (Ovis aries) (UniProt P00349); test: Inhibition constant against 6-phosphogluconate dehydrogenase of sheep liver; NI denotes no inhibition
[4] = biological target: 6-phosphogluconate dehydrogenase (Trypanosoma brucei) (UniProt P31072); test: Inhibition constant against 6-phosphogluconate dehydrogenase of Trypanosoma brucei expressed in Escherichia coli; NI denotes no inhibition
Chain of 6-phosphogluconate dehydrogenase (Trypanosoma brucei) (P31072 whole entry, looked up): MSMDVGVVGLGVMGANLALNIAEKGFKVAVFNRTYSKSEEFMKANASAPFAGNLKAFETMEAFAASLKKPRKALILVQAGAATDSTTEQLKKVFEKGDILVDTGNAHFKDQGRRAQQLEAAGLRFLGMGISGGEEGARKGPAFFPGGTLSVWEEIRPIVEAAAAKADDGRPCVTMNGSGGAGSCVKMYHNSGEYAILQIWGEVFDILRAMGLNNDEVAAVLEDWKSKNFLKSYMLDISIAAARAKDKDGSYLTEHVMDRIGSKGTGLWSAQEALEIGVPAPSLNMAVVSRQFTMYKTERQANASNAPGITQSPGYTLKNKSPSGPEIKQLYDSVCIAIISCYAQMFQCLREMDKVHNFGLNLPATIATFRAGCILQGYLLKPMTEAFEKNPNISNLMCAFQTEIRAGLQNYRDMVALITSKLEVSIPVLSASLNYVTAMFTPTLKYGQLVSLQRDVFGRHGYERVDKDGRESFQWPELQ

Chain of 6-phosphogluconate dehydrogenase (Ovis aries) (P00349 whole entry, looked up): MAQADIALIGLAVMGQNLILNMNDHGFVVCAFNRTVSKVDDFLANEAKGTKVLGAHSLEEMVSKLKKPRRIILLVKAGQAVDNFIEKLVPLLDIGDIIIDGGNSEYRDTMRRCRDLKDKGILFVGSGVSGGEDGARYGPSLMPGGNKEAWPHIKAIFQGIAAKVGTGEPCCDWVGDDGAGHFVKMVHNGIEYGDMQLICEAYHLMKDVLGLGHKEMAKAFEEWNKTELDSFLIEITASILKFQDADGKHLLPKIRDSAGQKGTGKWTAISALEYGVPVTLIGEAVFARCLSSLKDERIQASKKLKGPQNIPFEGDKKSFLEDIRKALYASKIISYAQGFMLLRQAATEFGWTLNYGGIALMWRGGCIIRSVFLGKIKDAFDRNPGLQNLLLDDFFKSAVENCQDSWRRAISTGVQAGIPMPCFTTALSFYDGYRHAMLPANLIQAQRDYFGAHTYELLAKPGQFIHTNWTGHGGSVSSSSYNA

Row | SMILES | IC50 (Leishmania donovani) [µM] | IC50 (Trypanosoma brucei) [µM] | IC50 (Trypanosoma cruzi) [µM] | IC50 (Plasmodium falciparum) [µM] | IC50 (L6 [1]) | IC50 (L6 [2]) [µM] | Ki [3] | Ki [4]
1 | CC(=O)O[C@H](COP(=O)(OCc1ccccc1)OCc1ccccc1)[C@@H](OC(C)=O)C(=O)N(OCc1ccccc1)C(C)=O | > 48 | 49 | > 143 | > 80 |  |  |  | 
2 | O=C1OC[C@@H](OC2CCCO2)[C@H]1OC1CCCO1 (stereo partly drawn) | > 105 | 113 | > 315 | 78 |  |  |  | 
3 | O=C1OC[C@@H](O)[C@H]1O |  |  |  |  | Not Active |  |  | 
4 | CC1(C)OC[C@H](CSCC(=O)OCc2ccccc2)O1 | > 101 | > 304 | 215 | > 169 |  |  |  | 
5 | O=C(NO)[C@H](OC1CCCO1)[C@@H](CCO)OC1CCCO1 (stereo partly drawn) | > 94 | 61 | > 282 | ~157 |  |  |  | 
6 | CC(=O)O[C@H](COP(=O)(O)O)[C@@H](OC(C)=O)C(=O)NO |  | 229 | > 285 | > 159 |  | > 285 |  | 
7 | O=C(NOCc1ccccc1)[C@H](O)[C@H](O)COP(=O)(OCc1ccccc1)OCc1ccccc1 | 33 | 130 | > 179 | > 100 |  |  |  | 
8 | O=C(C[S+]([O-])C[C@H](O)COP(=O)(OCc1ccccc1)OCc1ccccc1)OCc1ccccc1 (stereo partly drawn) | > 56 | 82 | > 169 | > 94 |  |  | Not Active | Not Active
9 | CC1(C)O[C@H](COP(=O)(O)O)[C@H](C(N)=O)O1 |  | 212 | 131 | > 196 |  | > 220 |  | 
10 | O=C(NO)[C@H](O)[C@H](O)COP(=O)(O)O | > 130 | > 389 | > 389 | > 216 |  | 269 |  | 
11 | CC(=O)O[C@H](COP(=O)(OCc1ccccc1)OCc1ccccc1)[C@@H](OC(C)=O)C(=O)NOCc1ccccc1 | > 17 | 60 | > 154 | > 85 |  |  | Not Active | Not Active
12 | O=C(C[S+]([O-])C[C@@H](COP(=O)(OCc1ccccc1)OCc1ccccc1)OC1CCCO1)OCc1ccccc1 (stereo partly drawn) |  | 73 | 82 | 7 |  | 91 | Not Active | Not Active
13 | CC(=O)O[C@H](COP(=O)(O)O)C[S+]([O-])CC(=O)O (stereo partly drawn) | > 99 | 113 | > 296 | > 164 | Not Active |  |  | 
14 | O=C(O)C[S+]([O-])C[C@H](O)COP(=O)(O)O (stereo partly drawn) |  | 244 | > 343 | > 191 |  | 343 |  | 
15 | O=C(NO)[C@H](O)[C@H](O)CO | > 199 | 116 | 290 | 18 |  |  |  | 
16 | CC1(C)O[C@H](COP(=O)(OCc2ccccc2)OCc2ccccc2)[C@H](C(=O)NOCc2ccccc2)O1 | > 55 | 126 | > 166 | > 92 |  |  |  | 
17 | CC1(C)O[C@H](CO)[C@H](C(=O)NOCc2ccccc2)O1 | 30 | 3.5 | > 32 | 53 |  | 37 |  | 
18 | CC(=O)O[C@H](COP(=O)(OCc1ccccc1)OCc1ccccc1)CSCC(=O)OCc1ccccc1 | 28 | 137 | > 161 | 62 |  |  |  | 
19 | NC(=O)[C@H](O)[C@H](O)COP(=O)(O)O | > 139 | 277 | > 418 | > 232 |  | > 418 |  | 
20 | CC1(C)O[C@H](COP(=O)(O)O)[C@H](C(=O)NO)O1 | > 111 | > 332 | > 332 | > 184 |  | > 332 |  | 
21 | O=C(CSC[C@H](O)CO)OCc1ccccc1 | > 117 | 75 | 212 | > 195 |  |  |  | 
22 | CC(=O)O[C@H](COP(=O)(OCc1ccccc1)OCc1ccccc1)C[S+]([O-])CC(=O)OCc1ccccc1 (stereo partly drawn) | 27 | 36 | > 157 | 18 |  | 60 | Not Active | Not Active
23 | CC1(C)O[C@@H]2COC(=O)[C@@H]2O1 | > 190 | 262 | > 569 | > 316 | Not Active |  |  | 
24 | O=C(CSC[C@H](O)COP(=O)(OCc1ccccc1)OCc1ccccc1)OCc1ccccc1 | 23 | 47 | 124 | 65 |  |  |  | 
